# Experimental data as given in article PMC7034990 (Science Advances, 2020).
# Legend:
# [1] = biological target: ABC-C2 (multidrug resistance-associated protein 2) (Homo sapiens, UniProt Q92887); assay: ABC transporter inhibition, ABC-C2; format: in vitro ADME; details: read-out: inhibition of ABC-C2
# [2] = test system: F508del/F508del cultured bronchial epithelia; assay: Apical fluid pH measurement on CF bronchial epithelia; format: cell-based, human; details: 24 hours
# In short: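 CF bronchial epithelia at air-liquid interface were treated 24 h with correctors or DMSO vehicle. The apical side then received 75 μl low-buffer modified PBS (pH 7.35) containing 100 μM CPT-cAMP and 1 μM VX-770, for 3 h at 37°C, 5% CO2. The recovered fluid was mixed with SNARF-1 (final 0.1 mg/ml), excited at 544 nm, and the 590/640 nm emission ratio converted to pH by calibration curve.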
# [3] = biological target: ABC-B1 (MDR1, P-glycoprotein) (Homo sapiens, UniProt P08183); assay: ABC transporter inhibition, ABC-B1; format: in vitro ADME
# [4] = biological target: T1, F508del-CFTR in CFBE41o− cells (Homo sapiens, UniProt P13569, DEL508-508); assay: Thermoaggregation assay of mutant CFTR in cell lysates; format: cell-based; details: lysates heat-denatured at 28° to 70°C; ARN23765 1 nM, VX-809 1 μM
# In short: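 F508del-CFTR CFBE41o− cells were treated 24 h; wild-type CFTR CFBE41o− cells were run in parallel. Confluent cells received cycloheximide (150 μg/ml) for 2 h, were lysed in RIPA on ice and cleared at 15,000g, 10 min, 4°C. Lysate (50 μg) was heated 15 min at 28–70°C. Aggregates were removed at 15,000g, 15 min, 4°C; soluble CFTR was immunoblotted and normalised to HSP90AB1.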
# [5] = test system: F508del-CFTR CFBE41o− cells; assay: HS-YFP assay in CFBE41o− cells expressing F508del-CFTR; format: cell-based
# F508del-CFTR FRT cells = assay: Transepithelial electrical conductance; format: cell-based; details: 24 hours, compared to VX-809 (1 μM)
# In short: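 F508del-CFTR FRT cells on porous membranes were treated 24 h at 37°C, 5% CO2. Same saline both sides: 130 mM NaCl, 10 mM Na-Hepes pH 7.3, 10 mM glucose. TEER was read at baseline, after forskolin 20 μM + genistein 50 μM, then after PPQ102 30 μM, waiting 10 min per step. TEER values were converted to TEEC.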
# [6] = biological target: T1, F508del-CFTR in CFBE41o− cells; assay: F508del-CFTR half-life after cycloheximide block of protein synthesis; format: cell-based; details: 24 hours of treatment then cycloheximide, ARN23765 1 nM, VX-809 1 μM
# [7] = test system: receptors, monoamine transporters, ABC proteins, and hERG channel; assay: Off-target panel; details: 10 μM
# P574H-CFTR = P574H-CFTR (Homo sapiens, UniProt P13569, P574H); assay: Rescue of P574H-CFTR in FRT cells; format: cell-based; details: 37 °C or 32 °C
# In short: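 FRT cells stably co-expressing P574H-CFTR and HS-YFP (H148Q/I152L), plated at 50,000/well. After a PBS wash, cells were stimulated 25 min with forskolin 20 μM plus VX-770 1 μM. Iodide solution was then injected (final I− 100 mM) and YFP fluorescence read at 500/535 nm ex/em. Values were normalized to initial background-subtracted fluorescence. I− influx rate came from an exponential fit of the final 11 s.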
# [8] = test system: F508del/F508del bronchial epithelial cells; assay: Short-circuit current recordings on primary CF bronchial epithelial cells; format: cell-based, human
# In short: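 Primary bronchial epithelial cells came from lung-transplant bronchi and were differentiated on porous inserts, then kept 2–3 weeks under air-liquid culture. Correctors or DMSO were given in basolateral medium. Epithelia were mounted in a vertical diffusion chamber, bicarbonate saline (126 mM NaCl, 24 mM NaHCO3, 10 mM glucose) both sides, gassed 5% CO2:95% air, 37°C. Voltage was clamped and short-circuit current recorded. ENaC was blocked with amiloride (10 μM).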
# Chain of ABC-B1 (MDR1, P-glycoprotein) (P08183 whole entry, species assumed): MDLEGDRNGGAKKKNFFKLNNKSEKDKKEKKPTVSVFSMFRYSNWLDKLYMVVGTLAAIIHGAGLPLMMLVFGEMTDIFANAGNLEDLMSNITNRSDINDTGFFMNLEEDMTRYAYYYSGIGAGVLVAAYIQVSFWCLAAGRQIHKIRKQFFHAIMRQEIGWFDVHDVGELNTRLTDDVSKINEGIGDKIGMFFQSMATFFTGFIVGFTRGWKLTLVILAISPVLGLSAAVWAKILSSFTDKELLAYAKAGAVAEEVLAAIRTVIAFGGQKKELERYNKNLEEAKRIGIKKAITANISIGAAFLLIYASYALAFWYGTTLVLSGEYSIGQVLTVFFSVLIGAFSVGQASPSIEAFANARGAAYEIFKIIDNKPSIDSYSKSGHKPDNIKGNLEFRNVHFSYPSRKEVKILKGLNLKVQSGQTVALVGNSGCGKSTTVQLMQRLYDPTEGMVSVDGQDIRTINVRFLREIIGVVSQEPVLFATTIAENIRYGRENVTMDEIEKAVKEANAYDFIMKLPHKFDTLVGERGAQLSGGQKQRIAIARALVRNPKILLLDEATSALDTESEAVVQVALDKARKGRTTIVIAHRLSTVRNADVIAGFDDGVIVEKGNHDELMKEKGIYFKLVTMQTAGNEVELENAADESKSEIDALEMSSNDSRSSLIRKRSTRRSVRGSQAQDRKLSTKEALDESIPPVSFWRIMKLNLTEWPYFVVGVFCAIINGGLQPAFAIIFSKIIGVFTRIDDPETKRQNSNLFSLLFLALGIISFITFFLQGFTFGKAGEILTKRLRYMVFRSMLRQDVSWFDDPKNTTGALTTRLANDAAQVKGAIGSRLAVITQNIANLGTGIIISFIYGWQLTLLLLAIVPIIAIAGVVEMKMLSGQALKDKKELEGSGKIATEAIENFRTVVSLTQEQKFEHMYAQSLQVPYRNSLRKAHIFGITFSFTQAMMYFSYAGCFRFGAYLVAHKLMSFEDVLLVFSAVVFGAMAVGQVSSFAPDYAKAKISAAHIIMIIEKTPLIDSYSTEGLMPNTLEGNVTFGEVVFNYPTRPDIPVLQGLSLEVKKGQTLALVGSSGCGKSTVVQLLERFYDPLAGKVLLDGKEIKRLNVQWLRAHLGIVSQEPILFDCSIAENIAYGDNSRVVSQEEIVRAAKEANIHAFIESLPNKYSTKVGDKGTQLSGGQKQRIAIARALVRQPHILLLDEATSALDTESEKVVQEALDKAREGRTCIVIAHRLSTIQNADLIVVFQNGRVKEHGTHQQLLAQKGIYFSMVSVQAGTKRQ
# Chain of ABC-C2 (multidrug resistance-associated protein 2) (Q92887 whole entry, species assumed): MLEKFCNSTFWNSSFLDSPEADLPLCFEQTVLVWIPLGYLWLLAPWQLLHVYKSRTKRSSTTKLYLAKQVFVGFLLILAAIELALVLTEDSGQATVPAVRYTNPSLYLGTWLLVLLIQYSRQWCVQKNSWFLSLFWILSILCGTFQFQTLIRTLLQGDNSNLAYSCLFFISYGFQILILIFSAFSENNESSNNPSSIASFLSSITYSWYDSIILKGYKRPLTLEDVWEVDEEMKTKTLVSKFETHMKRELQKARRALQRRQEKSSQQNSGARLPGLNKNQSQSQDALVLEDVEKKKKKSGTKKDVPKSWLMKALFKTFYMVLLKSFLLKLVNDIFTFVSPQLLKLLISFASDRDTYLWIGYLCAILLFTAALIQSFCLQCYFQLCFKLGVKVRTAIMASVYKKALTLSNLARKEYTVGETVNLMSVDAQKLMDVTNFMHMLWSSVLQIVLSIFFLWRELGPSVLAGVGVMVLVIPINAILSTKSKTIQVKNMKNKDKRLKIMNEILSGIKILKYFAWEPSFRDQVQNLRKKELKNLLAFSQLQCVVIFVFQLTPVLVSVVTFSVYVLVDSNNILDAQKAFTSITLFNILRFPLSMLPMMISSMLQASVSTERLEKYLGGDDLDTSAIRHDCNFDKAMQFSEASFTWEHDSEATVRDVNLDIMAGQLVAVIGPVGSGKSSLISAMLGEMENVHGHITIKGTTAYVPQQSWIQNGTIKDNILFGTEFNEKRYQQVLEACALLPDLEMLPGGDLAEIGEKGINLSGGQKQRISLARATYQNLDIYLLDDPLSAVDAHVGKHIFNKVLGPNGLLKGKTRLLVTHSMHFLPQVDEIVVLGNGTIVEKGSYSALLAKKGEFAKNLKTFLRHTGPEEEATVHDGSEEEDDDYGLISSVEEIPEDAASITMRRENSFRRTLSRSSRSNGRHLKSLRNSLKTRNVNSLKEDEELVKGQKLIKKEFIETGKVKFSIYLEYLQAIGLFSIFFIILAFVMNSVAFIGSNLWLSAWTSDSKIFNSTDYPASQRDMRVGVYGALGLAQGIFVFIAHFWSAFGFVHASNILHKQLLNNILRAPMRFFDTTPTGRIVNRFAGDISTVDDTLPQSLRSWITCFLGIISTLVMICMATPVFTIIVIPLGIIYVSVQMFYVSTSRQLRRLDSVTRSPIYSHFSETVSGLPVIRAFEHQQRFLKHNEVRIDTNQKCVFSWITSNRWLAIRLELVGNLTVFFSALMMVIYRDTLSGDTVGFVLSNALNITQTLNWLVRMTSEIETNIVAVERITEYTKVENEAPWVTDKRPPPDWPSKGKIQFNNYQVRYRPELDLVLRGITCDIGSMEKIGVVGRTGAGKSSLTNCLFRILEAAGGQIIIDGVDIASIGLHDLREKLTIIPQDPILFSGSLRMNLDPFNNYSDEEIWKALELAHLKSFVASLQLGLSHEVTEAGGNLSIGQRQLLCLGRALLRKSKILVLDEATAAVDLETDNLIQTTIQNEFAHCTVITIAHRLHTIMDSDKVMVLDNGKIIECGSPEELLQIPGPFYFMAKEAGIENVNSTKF
structure (smiles),measurement,setting,value
CN(C(=O)c1cccc(-n2nc(C(F)(F)F)c3c2[C@@H](Oc2ccc(C(=O)O)cc2)CCC3)c1)c1ccc2c(c1)OC(F)(F)O2 [ARN23765],inhibition at 10 µM,[1],27%
same,"pH of the apical fluid, combination of ARN23765 and 4172",[2]; ARN23765 10 nM plus 4172 10 μM,further increased pH to a level significantly higher than that measured with each corrector alone
same,"pH of the apical fluid, single corrector","[2]; ARN23765 10 nM, 4172 10 μM, versus control-treated cells",significant increase in pH
same,inhibition at 10 µM,[3],13%
same,resistance to thermoaggregation of mature CFTR,[4],significantly increased the resistance to thermoaggregation of mature CFTR
same,F508del-CFTR activity (QR) of the ARN23765/VX-809 combination,"[5]; CFBE41o− cells, VX-809 1 μM, ARN23765 10 nM, or both",no additive effect
same,EC50,"[5]; Homo sapiens, CFBE41o-, 24 h",0.4 nM
same,"correction of F508del-CFTR, ∆TEEC",F508del-CFTR FRT cells,high potency and efficacy
same,increase of half-life of mature CFTR (band C),[6],threefold
same,effects on a panel of relevant biological targets,[7],no alerting effects
same,P574H-CFTR function,P574H-CFTR,"improves the function of P574H-CFTR, particularly in combination with low temperature"
same,effective concentrations lower compared to VX-809 and VX-661,[8],more than 5000 times
same,time after removal of the compound at which correction can be observed,[8],up to 36 hours
same,improvement in potency (EC50) with respect to VX-809 / presently available corrector drugs,[8]; F508del/F508del bronchial epithelial cells,more than 5000 fold
same,EC50,"[8]; Homo sapiens, Epithelial cell",0.038 nM
same,extent of rescue after 72 hours of treatment,[8]; VX-809 1 μM or ARN23765 1 nM for 72 hours,comparable to that of epithelia treated with these correctors for only 24 hours
same,F508del-CFTR rescue after 120 hours of treatment,"[8]; VX-809 1 μM or ARN23765 1 nM for 120 hours, compared to 72 hours",still maintained
same,rescue of F508del-CFTR function,"[8]; short-circuit current, CF primary bronchial epithelial cells, 24 hours",decreased at 1 μM
